Assay results pooled from the literature.
Compare with care: the assays were run in different laboratories.
Target: Serine/threonine-protein kinase ULK2 (ULK2, Homo sapiens, UniProt Q8IYT8)
Residues used in one study (Q8IYT8 1-1036): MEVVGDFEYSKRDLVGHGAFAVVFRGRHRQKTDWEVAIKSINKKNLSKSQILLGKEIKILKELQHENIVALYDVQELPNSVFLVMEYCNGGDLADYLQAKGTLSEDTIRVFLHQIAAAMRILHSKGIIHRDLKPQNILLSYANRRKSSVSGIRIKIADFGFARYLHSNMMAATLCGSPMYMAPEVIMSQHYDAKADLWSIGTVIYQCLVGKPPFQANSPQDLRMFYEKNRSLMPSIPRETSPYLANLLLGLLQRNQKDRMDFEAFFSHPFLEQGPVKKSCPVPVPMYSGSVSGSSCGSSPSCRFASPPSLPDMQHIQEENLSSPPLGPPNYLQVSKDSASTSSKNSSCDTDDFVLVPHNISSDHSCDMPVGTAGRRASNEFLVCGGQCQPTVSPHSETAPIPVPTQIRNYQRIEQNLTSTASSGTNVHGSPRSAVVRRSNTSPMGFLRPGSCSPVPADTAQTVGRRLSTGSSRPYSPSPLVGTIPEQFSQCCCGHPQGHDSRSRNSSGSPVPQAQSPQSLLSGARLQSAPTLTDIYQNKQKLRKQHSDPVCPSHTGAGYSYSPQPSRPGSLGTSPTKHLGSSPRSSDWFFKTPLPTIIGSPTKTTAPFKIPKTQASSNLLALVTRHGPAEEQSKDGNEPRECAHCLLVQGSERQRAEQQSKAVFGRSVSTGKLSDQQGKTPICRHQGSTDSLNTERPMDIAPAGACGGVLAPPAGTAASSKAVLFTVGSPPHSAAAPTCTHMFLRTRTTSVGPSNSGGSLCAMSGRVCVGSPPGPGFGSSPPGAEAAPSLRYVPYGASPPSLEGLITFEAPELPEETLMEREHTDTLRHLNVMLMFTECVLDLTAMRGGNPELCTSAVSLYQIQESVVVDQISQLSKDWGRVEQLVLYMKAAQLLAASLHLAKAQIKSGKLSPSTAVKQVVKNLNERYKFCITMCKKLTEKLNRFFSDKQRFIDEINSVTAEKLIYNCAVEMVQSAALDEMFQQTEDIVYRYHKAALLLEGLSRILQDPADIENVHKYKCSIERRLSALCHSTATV

| Compound | test | setting | remaining binding |
| --- | --- | --- | --- |
| CCC(=O)N[C@H]1CC[C@@H](C(=O)N(C)c2ccc(-c3nc4ccccc4o3)cc2)C1 | cell-free assay, competition with immobilised ligand | 1 µM | 75% |
| COc1cnc(Nc2cccc(S(N)(=O)=O)c2)nc1N1CCN(c2ccccc2)C(=O)C1 | binding, competition with immobilised ligand | 1 µM | 51% |
| O=C(NCCCN1CCOCC1)c1ccc(Nc2nccc(-c3cc4ccccc4s3)n2)cc1 | binding, competition with immobilised ligand | 1 µM | 62% |
| Nc1ncc2c(n1)-c1c([nH]c3ccc(C#CC4CC4)cc13)CCCC2 | binding, competition with immobilised ligand | 1 µM | 100% |
| c1cnn2ncc(-c3ccnc(N4CCC45COC5)n3)c2c1 | binding | 1 µM | 59% |
| CC(C)(C)c1ccc(-c2nc(CBr)nn2-c2cccc(O)c2)cc1 | cell-free assay, competition with immobilised ligand | 10 µM | 92% |
| COC(=O)Nc1nc2ccc(C(=O)c3ccccc3)cc2[nH]1 | cell-free assay, competition with immobilised ligand | 10 µM | 30% |
| NS(=O)(=O)c1cc(NC(=O)C2(c3ccccc3Cl)CC2)ccc1Oc1cccc(Cl)c1 | cell-free assay, competition with immobilised ligand | 1 µM | 100% |
| Cc1cnc(Nc2ccc(C(=O)N3CCC(N4CCCC4)CC3)cc2)nc1-c1cc2ccccc2s1 | binding, competition with immobilised ligand | 1 µM | 12% |
| N#Cc1ccccc1CSc1nnc2c(n1)[nH]c1ccccc12 | binding, competition with immobilised ligand | 10 µM | 94% |
| CN(C)c1nccc(-c2cnn3ncccc23)n1 | binding | 1 µM | 100% |
| CCCOc1ccc([C@H]2[C@H](C(=O)O)[C@@H](c3ccc4c(c3)OCO4)CN2CC(=O)Nc2c(CC)cccc2CC)cc1 | cell-free assay, competition with immobilised ligand | 1 µM | 55% |
| Cc1cnn2ncc(-c3ccnc(N(C)C)n3)c2c1 | binding | 1 µM | 92% |
| FC(F)(F)c1ccc2c(c1)nc(-c1cccnc1)n2C1CC1 | cell-free assay, competition with immobilised ligand | 1 µM | 100% |
| O=C(Nc1c[nH]nc1C(=O)NC1CCNCC1)c1cc(F)cc(F)c1 | binding, competition with immobilised ligand | 1 µM | 99% |
| CN(CCCC(F)(F)F)c1nccc(-c2cnn3ncccc23)n1 | binding | 1 µM | 96% |
| CS(=O)(=O)c1cc(C2(NC(=O)c3cncc4c3cnn4-c3ccc(F)cc3)CC2)ccn1 | cell-free assay, competition with immobilised ligand | 1 µM | 92% |
